Measured values from ChEMBL document CHEMBL1134780, “Indolequinone antitumor agents: correlation between quinone structure and rate of metabolism by recombinant human NAD(P)H:quinone oxidoreductase. Part 2” (J Med Chem, 2001).

Assays:
[1] = biological target: NAD(P)H dehydrogenase [quinone] 1 (Homo sapiens) (UniProt P15559); experiment: Ability to inactivate Recombinant human NQO1; type: functional; design: concentration or dose not given beside the values
In short: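 Recombinant hNQO1 (1–2 µg) preincubated 30 min at 22 °C with 10 µM indolequinone, with or without 100 µM NADH, in 25 mM Tris-HCl pH 7.4 + 2 mg/mL Tween-20. Reaction stopped with cold Tris-HCl/250 mM sucrose. Residual activity measured as reduction of 40 µM DPIP with 200 µM NADH (0.7 mg/mL BSA) at 600 nm for 30 s. Reported as % remaining, +NADH versus −NADH.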

[2] = biological target: NAD(P)H dehydrogenase [quinone] 1 (Homo sapiens) (UniProt P15559); experiment: NADH oxidation is used as a measure metabolism since 1 mol of NADH is oxidized for each mole of compound that is reduced; type: functional
BE-WT = experiment: Cytotoxicity against BE human colon carcinoma cell lines BE-WT(No NQO1 activity); type: functional, cell-based
In short: (§1)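 MTT assay in BE colon carcinoma cells, wild-type (BE-WT) or stably transfected with human NQO1 cDNA (BE-NQ). Cells grown in MEM/10% FBS at 37 °C, 5% CO2, plated at (1–2) × 10^4 cells/mL and attached 16 h. Drug exposure 2 h, then drug-free medium for 5–7 days. MTT for 4 h, formazan dissolved in DMSO, A550. IC50 taken from % control versus concentration plots.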

BE-NQ = experiment: Cytotoxicity against BE human colon carcinoma cell lines BE-NQ( high NQO1 activity); type: functional, cell-based; in short: as §1

Sequence of NAD(P)H dehydrogenase [quinone] 1 (Homo sapiens) (P15559 whole entry): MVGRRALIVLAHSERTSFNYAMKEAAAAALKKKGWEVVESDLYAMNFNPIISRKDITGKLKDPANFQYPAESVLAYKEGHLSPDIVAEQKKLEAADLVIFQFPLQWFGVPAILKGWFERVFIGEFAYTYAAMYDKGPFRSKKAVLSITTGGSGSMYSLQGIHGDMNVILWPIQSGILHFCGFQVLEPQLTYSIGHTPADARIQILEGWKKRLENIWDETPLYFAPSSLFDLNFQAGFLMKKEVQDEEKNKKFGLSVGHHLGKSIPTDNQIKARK

Compound | Enzyme activity [1] | Metabolism [2] | IC50 (BE-WT) | IC50 (BE-NQ)
CCOC(=O)c1c2c(n(CCN3CCOCC3)c1C)C(=O)C(C)=C(OC)C2=O |  | 39.4 µM/min/mg |  | 
COC(=O)c1c2c(n(C)c1C)C(=O)C(C)=C(OC)C2=O |  | 13.7 µM/min/mg |  | 
CCCn1c(C)c(C(=O)OCC)c2c1C(=O)C(C)=C(OC)C2=O |  | 18.6 µM/min/mg |  | 
CCCn1c(C)c(CO)c2c1C(=O)C(C)=C(OC)C2=O |  | 1.7 µM/min/mg |  | 
COC1=CC(=O)c2c(c(CO)cn2C)C1=O | 96% | 13.6 µM/min/mg | > 50 µM | > 50 µM
CCOC(=O)c1c2c(n(C3CC3)c1C)C(=O)C=C(OC)C2=O |  | 36.6 µM/min/mg |  | 
CCc1c(CO)c2c(n1Cc1ccccc1)C(=O)C=C(OC)C2=O |  | 0.9 µM/min/mg |  | 
COC1=CC(=O)c2[nH]c(C)c(C(C)O)c2C1=O (centres undefined) |  | 27.7 µM/min/mg |  | 
COC1=CC(=O)c2c(c(CO)c(C)n2C2CC2)C1=O |  | 14 µM/min/mg |  | 
COC1=C(C)C(=O)c2c(c(CO)c(C)n2-c2ccccc2)C1=O |  | 3 µM/min/mg |  | 
CN1CCN(C2=CC(=O)c3c(c(CO)c(-c4ccccc4)n3C)C2=O)CC1 |  | 0.15 µM/min/mg |  | 
CCOC(=O)c1c2c(n(-c3ccccc3)c1C)C(=O)C(C)=C(OC)C2=O |  | 7.9 µM/min/mg |  | 
Cc1c(C(C)O)c2c(n1C)C(=O)C=C(N1CCOCC1)C2=O (centres undefined) |  | 0.27 µM/min/mg |  | 
COC1=C(C)C(=O)c2c(c(CO)c(C)n2CCN2CCOCC2)C1=O |  | 7.6 µM/min/mg |  | 
COC1=CC(=O)c2[nH]c(C)c(C(C)=O)c2C1=O |  | 29.8 µM/min/mg |  | 

Continued, in another order:

Enzyme activity [1] | Metabolism [2] | Compound | IC50 (BE-WT) | IC50 (BE-NQ)
0% |  | COC1=CC(=O)c2c(c(COC(C)=O)c(C)n2C)C1=O |  | 
 | 0.38 µM/min/mg | COC1=CC(=O)c2c(c(COc3ccc(NC(C)=O)cc3)c(C)n2C)C1=O | 10.3 µM | 6.6 µM
 | 10.4 µM/min/mg | COC1=CC(=O)c2c(c(C(C)O)c(C)n2C)C1=O (centres undefined) |  | 
19% | 0.11 µM/min/mg | CCOC(=O)CNC(=O)OCc1c2c(n(C)c1C)C(=O)C=C(OC)C2=O | 3.8 µM | 3.2 µM
 | 1.1 µM/min/mg | CCOC(=S)SCc1c2c(n(C)c1C)C(=O)C=C(OC)C2=O | > 50 µM | > 50 µM
 | 9.2 µM/min/mg | COC1=CC(=O)c2c(c(CO)c(C)n2-c2ccc(F)cc2)C1=O |  | 
 | 77.6 µM/min/mg | CCCn1c(C)c(C(=O)OCC)c2c1C(=O)C=C(OC)C2=O |  | 
0% | 0.09 µM/min/mg | COC1=CC(=O)c2c(c(COC(=O)Cc3ccc(-c4ccccc4)cc3)c(C)n2C)C1=O | 5.5 µM | 5.1 µM
 | 6 µM/min/mg | COC1=CC(=O)c2c(c(CO)c(C)n2-c2ccccc2)C1=O |  | 
52% | 0.29 µM/min/mg | COC1=CC(=O)c2c(c(COc3ccc([N+](=O)[O-])cc3)cn2C)C1=O | 1.05 µM | 0.44 µM
 | 16.4 µM/min/mg | CCOC(=O)c1c2c(n(-c3ccccc3)c1C)C(=O)C=C(OC)C2=O |  | 
13% | 0.05 µM/min/mg | COC1=CC(=O)c2c(c(COc3cc([N+](=O)[O-])ccc3OC)c(C)n2C)C1=O | 34.4 µM | 6.5 µM
 | 3.8 µM/min/mg | COC1=C(C)C(=O)c2c(c(CO)c(C)n2C)C1=O |  | 
 | 0.23 µM/min/mg | CCOC(=O)c1c2c(n(C)c1-c1ccc3ccccc3c1)C(=O)C=C(OC)C2=O | 49 µM | > 50 µM
 | 1.3 µM/min/mg | CCCn1c(C)c(CO)c2c1C(=O)C=C(OC)C2=O |  | 
 | 0.05 µM/min/mg | COC1=CC(=O)c2c(c(COc3ccc([N+](=O)[O-])cc3OC)c(C)n2C)C1=O | 1.5 µM | 0.51 µM
 | 4 µM/min/mg | COC1=CC(=O)c2c(c(CO)c(-c3ccc4ccccc4c3)n2C)C1=O | > 50 µM | > 50 µM
0% | 0.05 µM/min/mg | COC1=CC(=O)c2c(c(COc3ccc([N+](=O)[O-])cc3F)c(C)n2C)C1=O | 1.5 µM | 1.2 µM
 | 9.3 µM/min/mg | CCc1c(C(=O)OC)c2c(n1Cc1ccccc1)C(=O)C=C(OC)C2=O |  | 
 | 3.9 µM/min/mg | CCOC(=O)c1c2c(n(-c3ccc(F)cc3)c1C)C(=O)C=C(OC)C2=O |  | 
 | 0.28 µM/min/mg | COC1=CC(=O)c2c(c(COc3ccccc3)c(C)n2C)C1=O |  | 
